PubChem BioAssay
Activity calls are given as the source filed them.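 Rule for the calls: active = current rise at least 3 SD above the untreated control mean in each of two repeat wells; inactive = the rest.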

Target: Potassium voltage-gated channel subfamily KQT member 1 (Homo sapiens) (UniProt P51787)
Test: KCNQ1 channel current potentiators, confirmation, orthogonal assay for KCNQ1 potentiator project, IonWorks patch clamp, KCNQ1-CHO cells (AID 493184)
Conditions: automated patch clamp current, at 10 µM
Method in brief: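 Test system: KCNQ1-expressing CHO cells. Medium: pH 7.4 external bath. Probe or stimulus: voltage step from -90 mV holding to +40 mV, 2,000 ms. Compound: 10 µM final, single point. Detection: automated perforated-patch electrophysiology. Read-out: percent current increase versus pre-compound level. Repeats: two replicates.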

Potassium voltage-gated channel subfamily KQT member 1 (Homo sapiens), sequence (P51787 whole entry, looked up): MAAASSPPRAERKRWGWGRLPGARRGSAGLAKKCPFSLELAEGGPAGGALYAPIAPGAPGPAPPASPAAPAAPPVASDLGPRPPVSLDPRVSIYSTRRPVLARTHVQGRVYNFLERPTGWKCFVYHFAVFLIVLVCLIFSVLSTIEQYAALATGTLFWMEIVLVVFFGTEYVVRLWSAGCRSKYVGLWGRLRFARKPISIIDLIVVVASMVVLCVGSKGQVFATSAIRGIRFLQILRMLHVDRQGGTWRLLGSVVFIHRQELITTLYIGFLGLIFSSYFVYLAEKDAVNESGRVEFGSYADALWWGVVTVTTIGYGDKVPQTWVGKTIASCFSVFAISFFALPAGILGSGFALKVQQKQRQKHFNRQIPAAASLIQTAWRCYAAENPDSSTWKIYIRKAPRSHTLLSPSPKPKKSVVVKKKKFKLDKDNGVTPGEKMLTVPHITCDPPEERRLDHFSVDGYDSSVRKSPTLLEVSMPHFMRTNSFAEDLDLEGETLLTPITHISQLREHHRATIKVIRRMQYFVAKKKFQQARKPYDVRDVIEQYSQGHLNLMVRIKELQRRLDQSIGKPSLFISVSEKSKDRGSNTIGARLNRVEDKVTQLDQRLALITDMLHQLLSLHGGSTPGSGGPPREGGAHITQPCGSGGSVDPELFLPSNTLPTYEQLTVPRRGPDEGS

CCCCN(CC)CCCNC(=O)c1cc2cc3ccc(C)cc3nc2o1
outcome: inactive

CCCCCCCCCC[n+]1cccc2c3ccccc3ccc21
outcome: inactive
